Bioassay records: PubChem, several laboratories
A selection: hits, their analogues and other compounds. The true share with any hit is near 3.8%.
HCV NS3 hel inh = blocks Hepatitis C virus NS3 helicase unwinding | AID 1800 | 290,000 compounds, 0.56% hits | NS3 helicase DNA unwinding, Cy5 molecular beacon fluorescence | inhibition, % at 10.9 µM;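 active = inhibition above the mean of all tested compounds plus 3 SD, set per campaign, cut at about 35% in these data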;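 also: 0% = DMSO wells and 100% = thioflavine S control wells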
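System: Hepatitis C virus NS3 helicase domain fragment enzyme | Reagent: Annealed dual-labelled DNA beacon duplex, ATP-started | Compound dosing: 10.9 µM single point, 0.8% DMSO | Incubation: 1 h reaction at 25 °C, ATP-initiated | Technique: Cy5 fluorescence | Evaluation: Percent inhibition from t60/t0 fluorescence ratio | Benchmarks: Low DMSO, high thioflavine S at 110 µM | Replication: Singlicate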
HSF1 inhib = HSF1 inhibition; NIH3T3-HGL HSE-luciferase, MG132-induced, luminescence 8 h; stronger effect = lower value; activity change, negative = inhibition, % at 7.5 µM (by protocol); 300,000 compounds, 0.77% hits;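 active = more than half of replicate wells show activity change below -50%, luminescence cut by over half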;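 also: luciferase reports HSF-1 transcriptional activity via heat shock element; 0% = median of DMSO wells and -100% = zero luminescence signal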
HSF-1 act = increases HSF-1 driven luciferase reporter signal; NIH3T3-HGL HSF-1 luciferase reporter, MG132, 8 h; 100% = twice DMSO control signal; activation, % at 9 µM; 300,000 compounds, 1.7% hits; AID 504408;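 active = mean replicate activation of at least 50% with a set share of replicates each reaching 50%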;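 also: 0% = median of the neutral control wells and 100% = twice that signal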
Lipid droplet = hepatic lipid droplet formation modulation. AML12 mouse hepatocytes, oleate lipid droplets, BODIPY imaging. inhibition, % at 6.5 µM. 240,000 compounds, 0.4% hits;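 active = lipid droplet intensity inhibited by at least 50%, with more than 500 cells counted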
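Assay system: AML12 hepatocytes (mouse); Probe or stimulus: oleic acid at 100 µM to induce lipid droplet formation; Dosing: compound at 6.5 µM only; Schedule: compound with oleate, overnight; Detection: fluorescence imaging, 20x objective, two fields per well; Measure: % inhibition of lipid droplet signal.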
HSP90 inh = blocks HSP90-mediated luciferase refolding in reticulocyte lysate | 290,000 compounds, 0.91% hits | inhibition, % at 5.6 µM | Rabbit reticulocyte lysate, luciferase refolding luminescence, 3 h | AID 1789;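 active = inhibition above the screen-wide mean plus 3 SD, computed separately per campaign, cut at about 16% in these data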;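 also: 0% = DMSO wells and 100% = 60 µM geldanamycin wells; inhibitors lower the luminescence because luciferase stays unfolded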
NS3 helicase cf = confirmation of Hepatitis C virus NS3 helicase inhibitors; shares compounds with HCV NS3 hel inh; NS3 helicase DNA unwinding, Cy5 molecular beacon fluorescence; inhibition, % at 10.9 µM; 1,600 compounds, 31% hits;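 active = inhibition above the mean of all tested compounds plus 3 SD, cutoff set per campaign, cut at about 36% in these data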
DNA FID counter = counter-screen for HCV NS3 helicase inhibitors: DNA intercalator displacement | shares compounds with HCV NS3 hel inh | DNA fluorescent intercalator displacement, fluorescence | inhibition, % at 7.9 µM | 1,600 compounds, 4% hits | AID 1945; in the data active = inhibition above about 37%;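 also: 0% = vehicle and 100% = reference compound; higher means more displacement of ethidium bromide from the DNA hairpin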
DNA FID DR = displaces fluorescent intercalator from DNA, HCV helicase counter-screen | IC50, µM | shares compounds with HCV NS3 hel inh | 120 tested, under 10 active | AID 2172 | fluorescent intercalator displacement from DNA, fluorescence; call rule not given here
An asterisk follows results filed as active; ? = inconclusive; / = no result given.

SMILES	HCV NS3 hel inh	HSF1 inhib	HSF-1 act	Lipid droplet	HSP90 inh	NS3 helicase cf	DNA FID counter	others
O=C(O)C1Nc2c(O)cccc2C2C=CCC12 (centres undefined)	58.2*	/	/	-7.0	0.9	110.3*	13.7	DNA FID DR=>79.4
CCCCOc1[nH]c2nc(-c3ccco3)n(Cc3ccco3)c(=N)c2c1C#N	39.0*	0.3	16.1	3.4	2.9	12.7	18.8
Cc1ccc(NC(=O)CSc2nnc(-c3ccco3)c(-c3ccco3)n2)cc1	42.0*	14.3	22.5	/	0.3	86.9*	18.7
COc1cccc(C(=O)CC(=O)C(=O)Nc2ccc(C)cc2Cl)c1	63.2*	10.5	25.6	2.4	4.9	21.4	0.6
COc1ccc(/C=N\NC(=O)c2cc(O)c(O)c(O)c2)cc1COc1ccc(C(=O)OCC(C)C)cc1	38.6*	8.5	6.3	-0.9	-5.2	55.9*	-8.6	DNA FID DR=>79.4
O=C1c2ccccc2NC2(CCCCC2)N1N=C1CCCCC1	49.0*	6.8	11.2	31.5	-4.1	-7.5	-2.6
CCCCCCOc1ccc(C(=O)O)cc1C#N	37.7*	4.8	30.4	10.8	1.0	16.1	-8.2
CC1CCc2sc3nc(NCc4ccco4)n4ncnc4c3c2C1 (centres undefined)	38.8*	4.6	8.4	/	3.7	-13.1	6.9
COc1cccc(CNC(=O)CN2CCC(c3nc4ccc(C)cc4[nH]3)CC2)c1	-10.2	-40.0	-41.4	-1.0	-1.7	/	/
CC1=NN(c2cccc(C(=O)O)c2)C(=O)/C1=C\C=C\c1ccco1	42.2*	3.7	14.3	-3.7	-0.9	76.2*	4.0
COc1ccc(NS(=O)(=O)c2cccc(C(=O)NNC(=O)NCCCl)c2)cc1	68.6*	-3.2	-8.8	2.2	1.4	-13.8	-5.5
Nc1cc([N+](=O)[O-])ccc1O	44.2*	-5.0	0.3	-32.1	0.1	2.2	17.3
Cc1cc2c(c(=O)o1)C(CCC1CCCCC1)C(C#N)=C(N)O2 (centres undefined)	38.8*	0.5	-0.7	-2.3	4.1	-21.4	-5.5
O=C(CCCN1C(=O)/C(=C/c2ccco2)SC1=S)Nc1cccc(C(=O)O)c1	56.3*	-8.7	-8.3	/	2.4	87.9*	4.2
C=CCn1c(=NC(=O)c2cc(-c3cccs3)nc3ccccc23)sc2cc(S(N)(=O)=O)ccc21	13.5	17.3	38.4	-5.8	4.3	/	/
CCOC(=O)c1c(N)sc(=S)c2c1CCC2	57.6*	-3.4	-17.4	/	2.6	28.2	3.6
CCOC(=O)Nc1ccc([N+](=O)[O-])cc1OC	42.3*	-8.2	0.2	/	15.9	-12.0	-0.4
COc1ccc(C(=O)CC(=O)C(=O)Nc2ccc(C)cc2Cl)cc1	38.5*	16.3	?	/	-0.1	-29.5	3.0
CC(NS(=O)(=O)c1ccc(Cl)cc1)C(=O)N1CCOCC1 (centres undefined)	3.5	-0.6	-5.3	-13.8	3.6	/	/
CC(=O)Oc1ccc(C(=O)NCc2ccc3c(c2)OCO3)cc1	2.5	-3.0	-28.8	12.0	-4.5	/	/
CCOc1cc(/C=N/NC(=O)C(=O)N2CCCC2)ccc1O	-6.8	-7.5	2.4	-5.5	-3.0	/	/
CCCCS(=O)(=O)Nc1ccc(N2CCOCC2)c(S(=O)(=O)N2CCOCC2)c1	3.2	-0.3	14.8	-0.7	-3.4	/	/
COc1cc(/C=C2\C(=N)N3N=C(C)SC3=NC2=O)cc(OC)c1OCCOc1ccccc1C	45.5*	1.8	-6.2	0.3	-1.6	17.3	-11.5
CC1(C)Cc2c(sc3c2c(=N)n(Cc2ccco2)c(=O)n3CC(=O)Nc2ccccc2)CO1	3.0	6.6	19.3	-2.4	6.0	/	/
Cc1cccc(N/C(N)=N/c2nc(C)cc(=O)[nH]2)c1	1.7	5.5	-1.9	5.6	0.5	/	/
SMILES	HCV NS3 hel inh	HSF1 inhib	HSF-1 act	Lipid droplet	HSP90 inh	NS3 helicase cf	DNA FID counter	others
COc1ccc(NC(=O)c2c(NC(=O)CCC(=O)O)sc(-c3ccccc3)c2C)cc1	37.3*	9.0	22.5	-3.0	-4.0	52.6*	-9.4
CCN(CC)c1ccc2c(-c3ccc(S(=O)(=O)O)cc3S(=O)(=O)[O-])c3ccc(=[N+](CC)CC)cc-3oc2c1	51.3*	-17.5	-21.9	-1.8	-5.1	84.4*	/
Cc1ccc2cc(CN(CC3CCCO3)C(=O)c3cccs3)c(=O)[nH]c2c1 (centres undefined)	-3.9	14.0	4.9	11.7	0.5	/	/
CCCn1c(/C=C/c2ccco2)nc2ccccc21	52.2*	-21.0	-40.7	-15.6	0.0	0.9	4.8
Cc1cccc(NC(=O)c2ccc(COc3ccccc3)o2)n1	3.7	8.0	20.4	-3.3	-3.4	/	/
CC(C)c1ccc(C(=O)NCCCN2CCOCC2)cc1	-3.4	-4.7	10.8	-0.9	-1.4	/	/
O=C(c1ccc(Br)cc1)N1CCN(c2ncccn2)CC1	/	2.2	0.9	/	/	/	/
Cc1cccn2c(=O)c(/C=C(\C#N)C(=O)NC3CCS(=O)(=O)C3)c(Oc3ccccc3Cl)nc12 (centres undefined)	-6.6	10.6	31.4	-2.7	4.5	/	/
S=c1[nH]nc(-c2ccccc2)n1/N=C/C=C/c1ccco1	52.2*	16.8	32.2	8.7	3.2	-3.0	8.8
Oc1ccc2ccccc2c1N=Nc1ccccn1	5.0	-48.4	-57.6	-20.5	11.6	/	/
Cc1ccccc1NC(=O)c1c(C)[nH]c(=S)c(C#N)c1-c1ccc(Cl)cc1	10.5	0.2	6.4	8.5	-1.9	/	/
Cc1ccc(N(CC(=O)NC2CCCC2)C(=O)CNC(=O)c2cccs2)cc1F	7.5	-5.4	-7.0	23.2	0.1	/	/
Oc1ccccc1/C=N/Nc1nc2ccccc2o1	-8.3	27.3	48.3	-9.2	2.4	/	/
NN1C(=O)/C(=C\c2ccco2)SC1=S	38.5*	-15.1	-0.5	-1.5	5.2	-12.1	-1.2
Cc1[nH]c2ccccc2c1C(C[N+](=O)[O-])c1cccc(O)c1 (centres undefined)	-5.4	1.0	-4.0	-26.8	1.5	/	/
COC(=O)c1c(-c2ccc(C)cc2)csc1NC(=O)C1CC=CCC1C(=O)O (centres undefined)	38.6*	4.8	13.0	1.3	3.6	53.4*	-22.3
